From ChEMBL document CHEMBL1123925 (J Med Chem, 1987) come the findings set out here.

Test [1] deals with GABA-A receptor; anion channel. Put plainly: Displacement of [3H]GABA from Gamma-aminobutyric acid A receptor ofrat brain membranes. Also noted: species or system Rattus norvegicus. The gist of the method:
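Male Wistar rat whole-brain synaptic membranes, frozen at -20 °C for at least 18 h, Triton X-100 (0.05%) treated at 37 °C for 30 min. Filtration, scintillation counting. Nonspecific binding with 100 μM muscimol. IC50 by log-probit analysis; means of two triplicate experiments.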

A further test deals with GABA B receptor (Rattus norvegicus, UniProt O88871+Q9Z0U4). The experiment in a line: Displacement of [3H]baclofen from Gamma-aminobutyric acid type B receptor of rat brain membranes. Format: cell membranes, Membrane. In a few lines:
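Rat whole-brain synaptic membranes were water-washed and frozen at -20 °C for at least 18 h. They were then washed repeatedly in 50 mM Tris-HCl pH 7.4 with 2.5 mM CaCl2 at 20 °C. The assay was stopped by centrifugation and read by scintillation counting. IC50 values are means of two experiments.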

A value given as a limit tells only on which side of the number the result lay.

GABA B receptor, sequence (Q9Z0U4 whole entry): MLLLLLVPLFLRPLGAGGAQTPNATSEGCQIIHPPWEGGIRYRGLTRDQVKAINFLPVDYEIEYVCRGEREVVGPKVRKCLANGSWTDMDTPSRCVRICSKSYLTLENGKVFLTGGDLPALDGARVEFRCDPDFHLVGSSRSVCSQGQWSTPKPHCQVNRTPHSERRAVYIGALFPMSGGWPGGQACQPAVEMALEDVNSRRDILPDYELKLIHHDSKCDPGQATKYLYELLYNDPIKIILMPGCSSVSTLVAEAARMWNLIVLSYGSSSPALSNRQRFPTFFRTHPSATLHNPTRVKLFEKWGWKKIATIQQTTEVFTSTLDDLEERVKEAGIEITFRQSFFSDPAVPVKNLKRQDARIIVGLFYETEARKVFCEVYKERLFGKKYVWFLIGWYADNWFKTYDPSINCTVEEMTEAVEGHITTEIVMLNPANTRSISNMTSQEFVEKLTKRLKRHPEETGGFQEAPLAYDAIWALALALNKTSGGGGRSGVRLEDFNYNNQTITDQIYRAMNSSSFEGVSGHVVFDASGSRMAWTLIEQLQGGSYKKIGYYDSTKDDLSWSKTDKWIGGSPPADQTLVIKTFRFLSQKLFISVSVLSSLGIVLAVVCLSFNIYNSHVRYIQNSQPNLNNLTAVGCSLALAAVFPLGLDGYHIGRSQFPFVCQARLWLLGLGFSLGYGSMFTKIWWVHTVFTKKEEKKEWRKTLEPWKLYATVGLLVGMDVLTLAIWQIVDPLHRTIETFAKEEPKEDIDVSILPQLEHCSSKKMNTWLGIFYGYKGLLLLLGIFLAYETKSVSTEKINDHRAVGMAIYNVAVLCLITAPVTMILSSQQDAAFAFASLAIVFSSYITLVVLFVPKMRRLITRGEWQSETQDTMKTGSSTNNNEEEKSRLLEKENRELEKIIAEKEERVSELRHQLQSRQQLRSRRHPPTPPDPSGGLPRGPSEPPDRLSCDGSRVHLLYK
GABA B receptor, sequence (O88871 whole entry): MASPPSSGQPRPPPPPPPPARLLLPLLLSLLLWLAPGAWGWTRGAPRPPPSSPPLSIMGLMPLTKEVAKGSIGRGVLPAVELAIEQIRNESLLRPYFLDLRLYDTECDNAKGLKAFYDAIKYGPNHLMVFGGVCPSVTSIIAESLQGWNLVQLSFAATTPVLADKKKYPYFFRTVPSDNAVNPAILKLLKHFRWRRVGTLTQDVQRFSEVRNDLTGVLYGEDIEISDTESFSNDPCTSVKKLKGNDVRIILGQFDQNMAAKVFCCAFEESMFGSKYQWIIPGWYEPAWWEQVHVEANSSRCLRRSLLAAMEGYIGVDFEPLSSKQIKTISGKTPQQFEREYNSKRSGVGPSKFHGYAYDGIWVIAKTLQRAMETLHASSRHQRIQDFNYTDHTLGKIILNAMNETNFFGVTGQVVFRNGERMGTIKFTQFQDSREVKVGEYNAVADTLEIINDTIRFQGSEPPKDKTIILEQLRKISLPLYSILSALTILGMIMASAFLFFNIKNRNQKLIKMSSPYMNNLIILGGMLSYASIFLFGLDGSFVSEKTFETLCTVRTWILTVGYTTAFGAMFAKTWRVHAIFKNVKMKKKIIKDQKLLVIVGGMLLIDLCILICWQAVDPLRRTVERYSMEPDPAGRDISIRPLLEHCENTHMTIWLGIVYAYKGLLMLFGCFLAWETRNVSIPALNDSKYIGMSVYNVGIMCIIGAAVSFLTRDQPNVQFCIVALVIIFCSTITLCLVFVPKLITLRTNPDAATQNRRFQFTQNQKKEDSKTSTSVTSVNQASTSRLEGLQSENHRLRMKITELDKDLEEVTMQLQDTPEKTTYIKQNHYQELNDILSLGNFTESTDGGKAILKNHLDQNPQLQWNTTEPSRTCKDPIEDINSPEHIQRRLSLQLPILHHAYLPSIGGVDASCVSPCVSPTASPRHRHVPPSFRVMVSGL

In the case of `CC(C)Oc1ccc(C(CN)CC(=O)O)cc1` (centres undefined), the concentration for half-maximal inhibition (IC50) in test [1] is > 100 µM. For `NCC(CC(=O)O)C1Cc2ccccc2O1` (centres undefined), the IC50 (at GABA B receptor; in test [1]) was > 100 µM throughout.

Regarding `COc1ccc2oc(C(CN)CC(=O)O)cc2c1` (centres undefined), the IC50 on GABA B receptor is 5.6 µM; in test [1], > 100 µM. As for `NCC(CC(=O)O)c1ccc(OCc2ccc(Cl)s2)cc1` (centres undefined), the IC50 in test [1] was > 100 µM. As for `COc1ccc2c(c1)CC(C(CN)CC(=O)O)O2` (centres undefined), the IC50 (on GABA B receptor; in test [1]) was > 100 µM each time.

Turning to `NCC(CC(=O)O)c1ccc(O)cc1` (centres undefined), the IC50 (at GABA B receptor; in test [1]) was > 100 µM throughout. Regarding `NCC(CC(=O)O)c1cc2ccccc2o1` (centres undefined), the IC50 at GABA B receptor was 18 µM; in test [1], > 100 µM. As to `NCC(CC(=O)O)c1ccc(OCc2ccccc2)cc1` (centres undefined), the IC50 (on GABA B receptor; in test [1]) was > 100 µM throughout. Regarding `NCC(CC(=O)O)c1ccc(OCc2ccc(F)cc2)cc1` (centres undefined), the IC50 (at GABA B receptor; in test [1]) was > 100 µM each time. `Cn1c(=O)oc2cc(C(CN)CC(=O)O)ccc21` (centres undefined): the IC50 (on GABA B receptor; in test [1]) was > 100 µM each time. In the case of `NCc1cc(=O)[nH]o1` [MUSCIMOL], in test [1], the IC50 was 0.01 µM.
